Rad51 HR inh: blocks human Rad51 in homologous recombination. hRad51 DNA strand exchange, fluorescence dequenching. inhibition, % at 10 µM. 200,000 tested, 0.085% active. AID 1385;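 active = inhibition above 40% at the single screening dose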;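 note: 0% = DMSO control wells and 100% = blanks with heterologous ssDNA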
Target sequence (Q06609 whole entry, looked up): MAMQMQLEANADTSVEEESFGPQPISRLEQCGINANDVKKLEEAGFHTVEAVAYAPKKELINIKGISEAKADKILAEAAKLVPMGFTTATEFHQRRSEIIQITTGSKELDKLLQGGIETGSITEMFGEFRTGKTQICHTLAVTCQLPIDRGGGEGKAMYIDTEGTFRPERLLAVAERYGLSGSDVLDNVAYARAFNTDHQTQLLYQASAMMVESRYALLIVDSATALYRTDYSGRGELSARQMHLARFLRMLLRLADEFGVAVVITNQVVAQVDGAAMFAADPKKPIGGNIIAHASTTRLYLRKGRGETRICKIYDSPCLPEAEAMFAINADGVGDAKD
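System: hRad51 filaments on single-stranded DNA; reagent: Fluorescein- and BHQ1-tagged 47-mer duplex; compound dosing: one concentration, 10 µM final; timing: filaments 15 min 37 °C, then compound 30 min; measured by: fluorescein emission 520 nm, excitation 485 nm; benchmarks: per-plate controls and blanks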
CHT inh: human CHT choline transport inhibition; B-score at 10 µM; Q9GZV3; CHT-expressing cells, membrane potential dye, choline response; stronger effect = lower value; 310,000 tested, 0.86% active; AID 488975;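 active = B-score over 3 SD under the library average, and starting fluorescence ratio not unusually high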;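 note: choline stimulus applied at its EC90 after an EC20 pre-addition; B-score computed on integrated fluorescence ratio after choline addition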
CHT PAM: human CHT allosteric activation. B-score at 10 µM. CHT-expressing cells, membrane potential dye, choline EC20; stronger effect = higher value; LV-AA mutant CHT in HEK293 cells. 310,000 tested, 0.49% active. Q9GZV3;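 active = initial fluorescence not abnormally high and integrated response B-score, plate-corrected, over 3 SD above library mean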
KCC2 mod: KCC2 (human) Cl- transport modulation; Q9H2X9; KCC2 cells, thallium flux FluoZin-2 fluorescence; B-score of Tl+ flux slope (higher = more flux/activation; lower = inhibition) at 10 µM; 190,000 tested, 2.2% active; AID 1456;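 active = thallium flux slope and its plate-corrected score both differing from the plate sample mean at a set confidence after two filtering rounds, in either direction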;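 note: slope of fluorescence scaled to starting intensity during 10 to 20 s after thallium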
CHT act confirm: confirmation of human choline transporter (CHT) activators. CHT-expressing cells, membrane potential dye fluorescence (FDSS); % of choline EC20–EC90 response window; HEK293 expressing CHT LV-AA mutant; choline added at its EC20. 2,500 tested, 91% active. shares compounds with CHT PAM. activation, % at 10 µM;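 active = primary screen active, with duplicate mean activation above negative control mean plus 3 SD, cut at about 11% in these data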
HEK293 MP dye: counter-screen for CHT activators: effect in parental HEK293 cells. shares compounds with CHT PAM. membrane potential dye fluorescence (FDSS); measured after EC20 choline addition. ratio readout change at 10 µM, hits read low. 2,500 tested, 62% active. AID 623908;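 active = duplicate-averaged ratio beyond 3 SD from buffer wells, up or down, though filed actives are nearly all decreases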
Numbers without * were called inactive; i = inactive; · = no result given. Sampled rows, rich in hits. Any-hit rate of the full collection: about 2.6%.

SMILES	Rad51 HR inh	CHT inh	CHT PAM	KCC2 mod	CHT act confirm	HEK293 MP dye
Cc1ccc(OCc2cc(C(=O)NCc3cn4ccccc4n3)no2)cc1C	·	i	i	·	·	·
Cc1cc(OC(C)C(=O)NCCCN2CCOCC2)c2c(C)c(C)c(=O)oc2c1 (stereo unspecified)	·	i	6.37*	·	62.4*	-48*
Cc1cc(N2CCN(C(=O)c3ccco3)CC2)c2ccccc2n1	-5.6	i	6.86*	-1.81	39.3*	-53.5*
CCOC(=O)Cc1c(Cl)c2ccccc2[nH]c1=O	11.6	i	i	0.392	·	·
O=C(OC[C@H]1O[C@@H](OC(=O)c2cc(O)c(O)c(OC(=O)c3cc(O)c(O)c(O)c3)c2)[C@H](OC(=O)c2cc(O)c(O)c(OC(=O)c3cc(O)c(O)c(O)c3)c2)[C@@H](OC(=O)c2cc(O)c(O)c(OC(=O)c3cc(O)c(O)c(O)c3)c2)[C@@H]1OC(=O)c1cc(O)c(O)c(OC(=O)c2cc(O)c(O)c(O)c2)c1)c1cc(O)c(O)c(OC(=O)c2cc(O)c(O)c(O)c2)c1	·	i	i	·	·	·
Cc1cc(Nc2ncc(Cl)cc2Cl)n(-c2ccccc2C)n1	6.0	i	8.82*	-2.63	42.1*	i
O=C(CNC(=S)NC(=O)c1ccc(Cl)cc1)c1ccccc1	1.0	i	i	1.82	·	·
Cn1c(/C=N/n2cnnc2)nc2ccccc21	9.2	i	6.55*	0.207	59.8*	-48.3*
CSc1ccc(C#N)cc1NC(=O)c1ccccc1C	-1.9	i	i	-1.08	·	·
NC(=O)c1ccc(S(=O)(=O)N2CCSCC2)cc1	·	i	i	·	·	·
C/C(=N\N=C(N)N)c1cccc([N+](=O)[O-])c1	-1.8	i	6.45*	-0.0917	27.4*	-57.3*
COc1ccc(CCC(=O)N2CCc3ccccc32)cc1	1.7	i	i	-0.601	·	·
Cc1cc(OC(C)C(=O)N2CCN(c3ccccc3)CC2)c2c(C)c(C)c(=O)oc2c1 (stereo unspecified)	·	i	i	·	·	·
CNC(=O)Cn1c(C)cc(=O)c2cccc(OC)c21	5.5	i	13*	0.071	64.4*	-89*
CC1=NN(c2ccc(Cl)c(C(=O)O)c2)C(=O)C1	-10.4	i	i	1.05	·	·
Cc1ccc(CN2CCN(C(=O)CC(C)C)CC2)cc1	·	i	i	·	·	·
Cc1cccc2c(=O)cc(C)n(CC(N)=O)c12	-11.8	i	10.9*	0.499	67.5*	-78*
CCCN(CC(=O)Nc1cc(Cl)ccc1Cl)C(=O)/C=C/c1ccco1	1.9	i	6.82*	-0.161	31.0*	i
Cc1ccc(Cn2c(O)c(N=NC(=S)Nc3ccccc3F)c3cc(S(=O)(=O)N4CCOCC4)ccc32)cc1	-36.8	·	·	6.66	·	·
COC(=O)c1c(NS(C)(=O)=O)sc2c1CCCC2	3.7	i	i	1.09	·	·
Cc1cc(=O)oc2c3c(cc(OCC(=O)NCCCn4ccnc4)c12)OC(C)(C)CC3	·	i	i	·	23.9*	-35.7*
Cc1cc(OC(C)C(=O)NC2CCN(Cc3ccccc3)CC2)c2c(C)cc(=O)oc2c1 (stereo unspecified)	·	i	i	·	·	·
CCC(=O)Nc1ccccc1C(=O)OC(c1ccccc1)c1ccccc1	-6.8	i	7.34*	0.569	26.9*	i
Cc1cc[n+]2c3c(cccc13)CCC2	-3.7	i	10.9*	·	88.6*	-85.4*
Cc1cccc(N=Cc2[nH]c3ccc(Br)c(Cl)c3c2O)c1	i	i	i	0.338	11.9*	i
SMILES	Rad51 HR inh	CHT inh	CHT PAM	KCC2 mod	CHT act confirm	HEK293 MP dye
O=C(O)/C=C/C(=O)N1Cc2cc3ccccc3nc2C1	15.7	i	i	0.238	·	·
COC(=O)Nc1cc(C)nc2ccccc12	5.7	i	6.83*	-0.273	35.5*	-44.9*
O=Cc1cc(N=Nc2ccccc2Cl)ccc1O	-32.7	i	i	1.47	·	·
CCOc1ccccc1NC(=O)CSc1nnc(-c2ccco2)o1	-0.8	i	15.7*	-0.344	6.9	i
Cc1ccc(N(C)C(=O)C2CCCN2S(=O)(=O)c2ccc3c(c2)n(C)c(=O)c(=O)n3C)cc1 (stereo unspecified)	·	i	6.54*	0.363	24.1*	-44.3*
CN(C)Cc1ccc(-c2nc3cccc4c3n2CCNC4=O)cc1	-6.2	i	i	·	50.7*	-38.3*
CCOC(=O)C[n+]1ccc2c([nH]c3ccccc32)c1C	·	i	i	·	49.5*	-40.6*
COc1ccc(C2=NCCn3cccc32)c(OC)c1	·	i	i	2.35	43.0*	-49.1*
CCOC(=O)C1=C(c2ccccc2)NC(=O)NC1c1ccc(O)c(Cl)c1 (stereo unspecified)	·	i	29.6*	·	197.9*	i
Cc1cc(C)c2c(n1)nn1c(NCCN3CCOCC3)cc(C)nc21	9.6	i	6.88*	0.0133	50.0*	-72.8*
CNC(=O)COc1coc(CN2CCN(c3ccc(F)cc3)CC2)cc1=O	·	i	i	·	·	·
O=C(c1nc(SCc2ccc([N+](=O)[O-])cc2)n2ccccc12)C(F)(F)F	18.9	i	i	-1.75	·	·
O=C(COC(=O)C1CCN(S(=O)(=O)c2ccc3c(c2)OCCO3)CC1)Nc1cccc2ccccc12	-6.2	i	i	0.0315	·	·
CN1CCN(c2nc3c(c(=O)n(C)c(=O)n3C)n2CCSc2nnnn2-c2ccccc2)CC1	·	i	7.25*	-0.609	52.4*	-71*
COc1ccc(NC(=O)N2CCN(c3ccc([N+](=O)[O-])cc3)CC2)cc1	-18.8	i	i	0.458	·	·
Cc1cc(Nc2ccccc2O)c2ccccc2n1	11.4	i	6.66*	-0.688	39.1*	-37.4*
Cc1ccc(-n2c(C)nc3c(cnn3-c3ccccc3Cl)c2=O)cc1C	1.1	i	i	-1.05	·	·
CCn1c(/C=N/Nc2ccc(C(=O)O)cc2)nc2ccccc21	-0.7	i	6.32*	0.342	44.1*	-35.2*
CCCCc1c(CCC)c(=N)c2ccccc2n1C	-15.6	i	9.44*	-0.113	64.6*	-26*
Cn1c(C(=O)NCc2ccccn2)cc2c(=O)n(C)c3ccccc3c21	-4.8	i	i	-0.532	·	·
CCOC(=O)C1=C(c2ccccc2)NC(=O)NC1c1ccc(O)c(OCC)c1 (stereo unspecified)	-4.8	i	i	-0.544	·	·
CC(C)(C)NC(=O)C(=O)NNC(=O)c1cccc([N+](=O)[O-])c1	13.6	i	i	3.17	·	·
CN(C)CCCOc1nc2c(c(=O)n(C)c(=O)n2C)n1C	8.8	i	9.15*	0.679	48.7*	-55.1*
O=C1c2ccccc2C(=O)N1CCc1nc2ccccc2c(=O)n1Cc1ccco1	-2.5	i	i	·	·	·
CN=C1c2c(-c3ccccc3)c3cc(OC)ccc3n2CCN1C	3.2	i	8.02*	·	43.1*	-52.7*
SMILES	Rad51 HR inh	CHT inh	CHT PAM	KCC2 mod	CHT act confirm	HEK293 MP dye
Cc1cc(C)c2nc(N3CCC(C(=O)N4CCN(c5ncccn5)CC4)CC3)sc2c1	-6.8	i	i	-1.59	·	·
CC(C)(C)OC(=O)N1CCC(C(=O)N2CCC[C@H]2C(=O)O)CC1	12.4	i	i	0.564	·	·
CC(CNC(=O)c1ccc(C(C)(C)C)cc1)CN(C)C (stereo unspecified)	·	i	i	0.0616	·	·
COCCCNC(=O)CCC(=O)Nc1ccc2nc(N3CCOCC3)cc(C)c2c1	3.8	i	7.97*	-0.057	37.0*	-52*
OCCCN=c1cc(-c2ccccc2)oc2ccc(Cl)cc12	-8.8	i	i	·	·	·
COc1ccc(Cn2c(-c3ccc(Br)cc3)c[n+]3ccccc23)cc1	1.2	i	9.61*	0.013	70.5*	-60*
